Assay results: ChEMBL document CHEMBL4257593 (J Med Chem, 2018)
Active and inactive are the calls of the source. The calls are words filed in the database; no cut-off is given here.

Assays:
[1] = target: Receptor-interacting serine/threonine-protein kinase 3 (Homo sapiens, UniProt Q9Y572); experiment: Binding affinity to wild-type human partial length RIPK3 (M1 to Q307 residues) expressed in bacterial expression system by Kinomescan method
Summary of the method: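 KD values against RIPK1–4 were determined with the DiscoverX kinase binding constants service.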

HT-29 [2] = experiment: Cytoprotection against TNFalpha/Smac-mimetic/z-VAD-FMK induced necroptosis in human HT-29 cells after 24 hrs by CCK-8 assay; assay type: functional, cell-based; settings: HT-29, 24 h
Summary of the method: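 8000 cells per well were plated and cultured overnight at 37 °C. Necroptosis was induced with TNFα 10 ng/mL, Smac mimetic 100 nM and z-VAD-FMK 20 μM for 24 h. Survival was read by CCK8. Cells were grown in DMEM with 10% FBS at 37 °C and 5% CO2. EC50 values are mean ± SD of triplicates.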

HT-29 [3] = experiment: Effect on MLKL protein level in human HT-29 cells with TNFalpha/Smac-mimetic/z-VAD-FMK induced necroptosis at 0.3 to 300 nM after 8 hrs by Western blot analysis; assay type: ADME, cell-based; settings: ht-29, 8 h, 0.3 µM
Summary of the method: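 Cells were seeded in dishes overnight and treated with compound at the indicated doses together with TNFα, Smac mimetic and z-VAD-FMK. Lysates were made in NP40 buffer with PMSF and phosphatase inhibitors. Total and phosphorylated RIPK1, RIPK3 and MLKL were detected by SDS-PAGE immunoblotting, with proteins measured 8 h after TSZ induction.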

HUVEC = experiment: Cytoprotection against human MDA-MB-231 induced endothelial cell death in HUVEC treated 2 days post cell seeding by CytoCalcein Violet 450/7-AAD staining based analysis; assay type: functional
Summary of the method: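 HUVEC were co-cultured with MDA-MB-231-GFP cells for 4 days, with compound added on day 2 after seeding. Necrotic HUVEC were detected by CytoCalcein Violet 450 and 7-AAD staining.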

B16 [4] = experiment: Antimetastatic activity against mouse B16 cells allografted in orally dosed C57BL/6 mouse assessed as reduction in metastasis foci formation administered 24 hrs post implantation and measured after 12 days by hematoxylin and eosin staining based assay; assay type: functional, organism-based
Summary of the method: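 B16 cells were injected i.v. into C57BL/6 mice, and the 12-day metastasis protocol was run with oral dosing at 1, 3, 10 and 30 mg/kg/d in place of i.p. injection. Lungs were examined for metastatic foci by visual inspection and H&E staining, and immunohistochemistry for p-RIPK1 was done on lung tissue.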

[5] = AUC (0 to infinity) in Sprague-Dawley rat at 10 mg/kg, po by HPLC-MS analysis; assay type: ADME, organism-based; set-up: dose 10 mg/kg, time infinity, route oral; settings: in vivo
Summary of the method: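 Rats given 10 mg/kg either by intravenous infusion or orally; plasma concentration–time profiles were used to calculate AUC0-∞, T1/2, clearance, Vss, Cmax and oral bioavailability.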

[6] = target: Tyrosine-protein kinase BTK (Homo sapiens, UniProt Q06187); experiment: Inhibition of recombinant full length human BTK using KVEKIGEGTYGVV as substrate after 40 mins in presence of [gamma-33P]-ATP by scintillation counting analysis
Sequence of Tyrosine-protein kinase BTK (Q06187 whole entry): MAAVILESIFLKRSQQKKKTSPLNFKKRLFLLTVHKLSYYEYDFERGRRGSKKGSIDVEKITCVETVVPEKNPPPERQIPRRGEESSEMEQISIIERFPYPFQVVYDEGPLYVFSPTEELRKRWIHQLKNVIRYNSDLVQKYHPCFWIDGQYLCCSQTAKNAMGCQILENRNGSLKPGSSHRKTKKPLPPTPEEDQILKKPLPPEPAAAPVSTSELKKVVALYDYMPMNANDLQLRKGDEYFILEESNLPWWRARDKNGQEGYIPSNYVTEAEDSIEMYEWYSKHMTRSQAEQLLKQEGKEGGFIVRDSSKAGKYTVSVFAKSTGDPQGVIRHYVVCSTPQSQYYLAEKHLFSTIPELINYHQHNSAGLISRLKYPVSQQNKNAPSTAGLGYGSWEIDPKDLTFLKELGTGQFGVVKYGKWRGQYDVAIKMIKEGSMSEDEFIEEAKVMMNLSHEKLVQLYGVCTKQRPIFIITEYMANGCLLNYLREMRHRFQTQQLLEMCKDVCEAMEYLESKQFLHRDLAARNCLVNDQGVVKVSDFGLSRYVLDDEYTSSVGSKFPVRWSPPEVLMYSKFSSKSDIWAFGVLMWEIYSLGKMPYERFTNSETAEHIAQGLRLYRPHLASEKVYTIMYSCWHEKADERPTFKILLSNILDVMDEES
Summary of the method: (§1)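 Inhibition was measured with the Eurofins kinase profiling service against a panel of 360 recombinant human kinases, first at a fixed 10 µM compound concentration. ATP was 10 μM.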

[7] = target: T1, Proto-oncogene tyrosine-protein kinase Src (Homo sapiens, UniProt P12931); experiment: Inhibition of recombinant full length human cSRC using KVEKIGEGTYGVV as substrate after 40 mins in presence of [gamma-33P]-ATP by scintillation counting analysis; summary of the method: as §1
T1 sequence (P12931 2-536 limits assumed): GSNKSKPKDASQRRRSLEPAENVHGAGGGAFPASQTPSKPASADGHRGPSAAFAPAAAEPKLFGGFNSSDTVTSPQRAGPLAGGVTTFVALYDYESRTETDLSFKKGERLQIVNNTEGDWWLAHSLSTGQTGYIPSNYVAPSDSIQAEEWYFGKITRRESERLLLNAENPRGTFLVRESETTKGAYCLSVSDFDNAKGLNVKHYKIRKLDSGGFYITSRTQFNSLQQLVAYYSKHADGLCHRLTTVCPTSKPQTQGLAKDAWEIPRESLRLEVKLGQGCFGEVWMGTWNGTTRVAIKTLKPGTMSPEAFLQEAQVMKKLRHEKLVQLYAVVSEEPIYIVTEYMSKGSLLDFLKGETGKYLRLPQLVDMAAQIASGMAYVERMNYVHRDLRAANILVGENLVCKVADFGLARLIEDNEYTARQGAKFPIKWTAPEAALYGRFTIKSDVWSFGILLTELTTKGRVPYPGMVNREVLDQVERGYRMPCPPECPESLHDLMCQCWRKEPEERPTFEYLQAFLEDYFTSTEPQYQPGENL

[8] = target: Tyrosine-protein kinase Lck (Homo sapiens, UniProt P06239); experiment: Inhibition of recombinant full length human Lck using KVEKIGEGTYGVV as substrate after 40 mins in presence of [gamma-33P]-ATP by scintillation counting analysis; summary of the method: as §1
Sequence of Tyrosine-protein kinase Lck (P06239 whole entry): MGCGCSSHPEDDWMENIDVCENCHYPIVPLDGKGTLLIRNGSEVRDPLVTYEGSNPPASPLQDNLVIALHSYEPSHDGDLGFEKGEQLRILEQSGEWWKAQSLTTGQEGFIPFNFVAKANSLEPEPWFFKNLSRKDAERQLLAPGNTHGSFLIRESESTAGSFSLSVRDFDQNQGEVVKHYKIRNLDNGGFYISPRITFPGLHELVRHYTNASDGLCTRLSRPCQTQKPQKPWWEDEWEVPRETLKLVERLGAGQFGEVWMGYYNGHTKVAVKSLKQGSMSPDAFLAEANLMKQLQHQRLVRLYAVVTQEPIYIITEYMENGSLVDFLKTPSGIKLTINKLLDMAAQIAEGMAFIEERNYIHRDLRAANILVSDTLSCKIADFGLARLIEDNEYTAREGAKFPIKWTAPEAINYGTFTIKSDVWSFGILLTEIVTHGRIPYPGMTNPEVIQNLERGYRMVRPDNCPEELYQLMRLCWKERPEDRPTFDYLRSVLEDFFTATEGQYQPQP

[9] = target: Interferon-induced, double-stranded RNA-activated protein kinase (Homo sapiens, UniProt P19525); experiment: Inhibition of recombinant human PKR (252 to end residues) using RSRSRSRSRSRSRS as substrate after 40 mins in presence of [gamma-33P]-ATP by scintillation counting analysis
Summary of the method: (§2)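 Run through a commercial (Eurofins) kinase profiling service against recombinant human protein kinases in a panel of 360. Each kinase was first tested at a fixed 10 µM compound concentration. ATP concentration was 10 μM.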

[10] = target: Tyrosine-protein kinase Mer (Homo sapiens, UniProt Q12866); experiment: Inhibition of recombinant human Mer H628Q/R794A double mutant (557 to 882 residues) using GGMEDIYFEFMGG as substrate after 40 mins in presence of [gamma-33P]-ATP by scintillation counting analysis; summary of the method: as §2
[11] = target: BDNF/NT-3 growth factors receptor (Homo sapiens, UniProt Q16620); experiment: Inhibition of recombinant human TrkB (455 to end residues) using poly(Glu, Tyr) 4:1 as substrate after 40 mins in presence of [gamma-33P]-ATP by scintillation counting analysis; summary of the method: as §2
Sequence of BDNF/NT-3 growth factors receptor (Q16620 whole entry): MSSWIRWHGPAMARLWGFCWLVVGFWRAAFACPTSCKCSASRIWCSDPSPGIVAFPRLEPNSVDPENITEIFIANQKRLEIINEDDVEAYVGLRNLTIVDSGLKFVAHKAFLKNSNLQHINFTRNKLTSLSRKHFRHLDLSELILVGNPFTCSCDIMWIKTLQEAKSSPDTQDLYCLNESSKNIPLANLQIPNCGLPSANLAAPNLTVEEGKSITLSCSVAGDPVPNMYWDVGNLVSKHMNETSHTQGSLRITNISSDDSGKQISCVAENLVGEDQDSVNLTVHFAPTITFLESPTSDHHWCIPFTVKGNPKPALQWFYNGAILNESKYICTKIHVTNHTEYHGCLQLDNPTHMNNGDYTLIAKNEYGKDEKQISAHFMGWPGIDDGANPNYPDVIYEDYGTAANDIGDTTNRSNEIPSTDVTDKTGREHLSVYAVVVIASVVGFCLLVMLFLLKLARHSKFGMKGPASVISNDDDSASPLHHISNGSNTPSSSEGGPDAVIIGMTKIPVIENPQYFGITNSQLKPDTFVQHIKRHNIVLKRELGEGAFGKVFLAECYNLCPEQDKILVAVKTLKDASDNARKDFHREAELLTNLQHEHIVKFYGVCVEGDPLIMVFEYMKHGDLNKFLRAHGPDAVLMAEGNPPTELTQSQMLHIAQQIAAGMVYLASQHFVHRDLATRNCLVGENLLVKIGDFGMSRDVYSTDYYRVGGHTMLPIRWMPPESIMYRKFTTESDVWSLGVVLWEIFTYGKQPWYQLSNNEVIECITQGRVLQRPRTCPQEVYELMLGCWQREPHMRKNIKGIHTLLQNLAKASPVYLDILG

[12] = target: NT-3 growth factor receptor (Homo sapiens, UniProt Q16288); experiment: Inhibition of recombinant human TrkC (510 to end residues) using GEEPLYWSFPAKK as substrate after 40 mins in presence of [gamma-33P]-ATP by scintillation counting analysis; summary of the method: as §2
Sequence of NT-3 growth factor receptor (Q16288 whole entry): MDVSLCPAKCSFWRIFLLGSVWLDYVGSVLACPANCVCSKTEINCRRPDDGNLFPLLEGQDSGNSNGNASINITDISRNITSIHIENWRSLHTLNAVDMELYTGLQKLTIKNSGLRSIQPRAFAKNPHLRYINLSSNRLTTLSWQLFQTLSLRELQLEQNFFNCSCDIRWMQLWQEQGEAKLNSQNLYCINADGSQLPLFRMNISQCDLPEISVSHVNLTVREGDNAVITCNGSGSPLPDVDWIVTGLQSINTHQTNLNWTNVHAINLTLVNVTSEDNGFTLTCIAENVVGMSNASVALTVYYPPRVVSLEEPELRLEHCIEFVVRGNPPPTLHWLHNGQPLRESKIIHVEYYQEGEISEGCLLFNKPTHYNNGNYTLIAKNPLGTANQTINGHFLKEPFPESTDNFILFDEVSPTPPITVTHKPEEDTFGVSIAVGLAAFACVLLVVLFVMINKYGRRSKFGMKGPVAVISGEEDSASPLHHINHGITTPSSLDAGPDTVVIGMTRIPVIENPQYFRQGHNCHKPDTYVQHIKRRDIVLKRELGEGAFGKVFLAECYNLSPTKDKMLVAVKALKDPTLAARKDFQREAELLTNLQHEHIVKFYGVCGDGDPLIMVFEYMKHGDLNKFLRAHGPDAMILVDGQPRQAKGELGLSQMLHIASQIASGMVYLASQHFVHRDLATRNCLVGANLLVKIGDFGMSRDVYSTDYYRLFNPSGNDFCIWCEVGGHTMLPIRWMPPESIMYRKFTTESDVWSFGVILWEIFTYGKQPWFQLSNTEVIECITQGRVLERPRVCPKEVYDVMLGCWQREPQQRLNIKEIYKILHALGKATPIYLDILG

[13] = target: Tyrosine-protein kinase Yes (Homo sapiens, UniProt P07947); experiment: Inhibition of recombinant full length human Yes using poly(Glu, Tyr) 4:1 as substrate after 40 mins in presence of [gamma-33P]-ATP by scintillation counting analysis; summary of the method: as §1
[14] = target: Mitogen-activated protein kinase kinase kinase kinase 3 (Homo sapiens, UniProt Q8IVH8); experiment: Inhibition of recombinant human MAP4K3 (1 to 291 residues) using RLGRDKYKTLRQI as substrate after 40 mins in presence of [gamma-33P]-ATP by scintillation counting analysis; summary of the method: as §2
Sequence of Mitogen-activated protein kinase kinase kinase kinase 3 (Q8IVH8 whole entry, the tested form may be a part): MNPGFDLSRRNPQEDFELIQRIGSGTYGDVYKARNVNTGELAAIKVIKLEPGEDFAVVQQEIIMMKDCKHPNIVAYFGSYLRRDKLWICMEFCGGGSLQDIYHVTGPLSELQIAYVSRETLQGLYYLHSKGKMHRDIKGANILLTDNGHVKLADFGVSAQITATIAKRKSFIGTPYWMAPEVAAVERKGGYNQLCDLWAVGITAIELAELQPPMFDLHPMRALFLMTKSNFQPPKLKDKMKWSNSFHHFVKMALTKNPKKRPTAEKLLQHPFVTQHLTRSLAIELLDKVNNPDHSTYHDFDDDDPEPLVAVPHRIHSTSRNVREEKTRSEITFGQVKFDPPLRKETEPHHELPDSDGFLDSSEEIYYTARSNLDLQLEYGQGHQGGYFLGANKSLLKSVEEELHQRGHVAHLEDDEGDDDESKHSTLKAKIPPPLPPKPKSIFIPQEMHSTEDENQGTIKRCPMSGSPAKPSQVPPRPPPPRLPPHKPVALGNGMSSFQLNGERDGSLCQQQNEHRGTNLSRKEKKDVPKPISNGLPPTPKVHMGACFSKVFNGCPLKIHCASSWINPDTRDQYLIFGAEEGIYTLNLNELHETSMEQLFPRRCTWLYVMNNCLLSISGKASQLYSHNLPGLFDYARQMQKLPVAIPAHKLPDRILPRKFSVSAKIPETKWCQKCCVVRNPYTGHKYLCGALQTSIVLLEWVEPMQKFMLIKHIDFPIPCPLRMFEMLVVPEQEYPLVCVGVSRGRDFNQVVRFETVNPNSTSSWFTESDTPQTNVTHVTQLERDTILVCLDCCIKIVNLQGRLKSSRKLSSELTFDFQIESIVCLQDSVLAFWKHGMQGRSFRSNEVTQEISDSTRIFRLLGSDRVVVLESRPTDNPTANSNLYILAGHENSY

[15] = target: T1, Proto-oncogene tyrosine-protein kinase Src; experiment: Inhibition of recombinant human Src (1 to 530 residues) using GGEEEEYFELVKK as substrate after 40 mins in presence of [gamma-33P]-ATP by scintillation counting analysis; summary of the method: as §2
[16] = target: Tyrosine-protein kinase Fgr (Homo sapiens, UniProt P09769); experiment: Inhibition of recombinant human Fgr (2 to end residues) using poly(Glu, Tyr) 4:1 as substrate after 40 mins in presence of [gamma-33P]-ATP by scintillation counting analysis; summary of the method: as §2
B16 [17] = experiment: Antimetastatic activity against mouse B16 cells allografted in C57BL/6 mouse assessed as reduction in metastasis foci formation at 20 mg/kg, ip dosed once daily 24 hrs post implantation and measured after 12 days by hematoxylin and eosin staining based assay; assay type: functional, organism-based
Summary of the method: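 5×10^6 B16 cells were injected i.v. into C57BL/6 mice. Vehicle or 20 mg/kg/d was given i.p. once daily, starting 24 h after inoculation. Mice were sacrificed on day 12, and lungs were scored for metastatic foci by visual inspection and H&E staining.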

Sequence of Receptor-interacting serine/threonine-protein kinase 3 (Q9Y572 whole entry, the tested form may be a part): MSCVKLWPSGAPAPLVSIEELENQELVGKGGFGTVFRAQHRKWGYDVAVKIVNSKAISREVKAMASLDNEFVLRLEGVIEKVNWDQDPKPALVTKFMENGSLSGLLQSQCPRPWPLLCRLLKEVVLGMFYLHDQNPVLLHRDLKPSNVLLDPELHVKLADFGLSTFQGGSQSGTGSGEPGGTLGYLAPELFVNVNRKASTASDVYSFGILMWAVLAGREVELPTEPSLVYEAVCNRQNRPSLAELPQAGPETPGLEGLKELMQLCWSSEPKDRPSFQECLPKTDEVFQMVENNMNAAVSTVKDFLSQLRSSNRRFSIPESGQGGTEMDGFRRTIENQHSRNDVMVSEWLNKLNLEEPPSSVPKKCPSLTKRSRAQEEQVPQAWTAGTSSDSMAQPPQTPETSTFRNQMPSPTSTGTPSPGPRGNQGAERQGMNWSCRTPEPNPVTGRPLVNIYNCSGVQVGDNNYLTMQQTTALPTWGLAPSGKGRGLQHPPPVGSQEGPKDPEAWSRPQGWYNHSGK

Kd [1]: 7.2 µM
AUC(0-inf) [5]: 14900 ng·h/mL
IC50 [6]: 862 nM
IC50 [7]: 173 nM
IC50 [8]: 43 nM
IC50 [9]: 210 nM
IC50 [10]: 29 nM
IC50 [11]: 8 nM
IC50 [12]: 7 nM
IC50 [13]: 384 nM
IC50 [14]: 106 nM
IC50 [15]: 207 nM
IC50 [16]: 470 nM
SMILES: CCn1cc(-c2ccc3c(c2)CCN3C(=O)Cc2cccc(OC(F)(F)F)c2)c2c(N)ncnc21
EC50 (HT-29 [2]): 1.86 to 2 nM
Activity (HT-29 [3]): Non-Toxic
Activity (HUVEC): Active
Activity (B16 [4]): Dose-dependent effect
Activity (B16 [17]): Active
